Values after ≈ are worked out from the molar mass of the structure shown. Active and inactive are the calls of the source. No cut-off for these calls is given here. Peptide text beside a SMILES is read from it.
What was measured:
Enterococcus faecalis [1] = test: Antimicrobial activity against Enterococcus faecalis assessed as growth inhibition in presence of trypsin; format: functional, organism-based
Procedure, shortened: (§1)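 Strains in GM17 at 37°C, diluted 1:50 from overnight and grown to OD600 0.2, then exposed to peptide dilutions. OD600 read every 30 min. MIC = lowest inhibiting concentration when untreated cells reach half-maximal OD. At least triplicate.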

Streptococcus mitis [2] = test: Antimicrobial activity against Streptococcus mitis assessed as growth inhibition in presence of leucine aminopeptidase; format: functional, organism-based
Procedure, shortened: (§2)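 Leader cleaved by 30 min incubation at 37°C with leucine aminopeptidase in phosphate buffer, pH 7.4. Strains in GM17 at 37°C, diluted 1:50 from overnight and grown to OD600 0.2, then mixed with peptide dilutions. OD600 monitored every 30 min. MIC = lowest concentration inhibiting growth, read when untreated cultures reach half-maximal OD. At least triplicate.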

Enterococcus faecalis [3] = test: Antimicrobial activity against Enterococcus faecalis assessed as growth inhibition in presence of leucine aminopeptidase; format: functional, organism-based; procedure, shortened: as §2
Streptococcus pneumoniae [4] = test: Antimicrobial activity against Streptococcus pneumoniae assessed as growth inhibition in presence of leucine aminopeptidase; format: functional, organism-based; procedure, shortened: as §2
Streptococcus pneumoniae [5] = test: Antimicrobial activity against Streptococcus pneumoniae assessed as growth inhibition in presence of trypsin; format: functional, organism-based; procedure, shortened: as §1
Streptococcus mitis [6] = test: Antimicrobial activity against Streptococcus mitis assessed as growth inhibition in presence of trypsin; format: functional, organism-based; procedure, shortened: as §1
Staphylococcus aureus [7] = test: Antimicrobial activity against Staphylococcus aureus assessed as growth inhibition in presence of leucine aminopeptidase; format: functional, organism-based; procedure, shortened: as §2
Micrococcus flavus [8] = test: Antimicrobial activity against Micrococcus flavus assessed as growth inhibition; format: functional
Procedure, shortened: (§3)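 Broth microdilution MIC in GM17 in 96-well plates. Overnight M. flavus culture diluted 1:50 and grown to OD600 0.2, then 150 µl culture mixed with 50 µl medium containing serial peptide concentrations. Incubated overnight at a temperature suited to the strain (M. flavus grown at 30°C), with OD600 read every 30 min. MIC is the lowest concentration inhibiting growth, read when untreated cells reach half-maximal OD. At least triplicate.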

Micrococcus flavus [9] = test: Antimicrobial activity against Micrococcus flavus assessed as growth inhibition in presence of leucine aminopeptidase; format: functional; procedure, shortened: as §3
Micrococcus flavus [10] = test: Antimicrobial activity against Micrococcus flavus assessed as growth inhibition in presence of trypsin; format: functional; procedure, shortened: as §3
Staphylococcus aureus [11] = test: Antimicrobial activity against Staphylococcus aureus assessed as growth inhibition in presence of trypsin; format: functional, organism-based; procedure, shortened: as §1

SMILES | growth inhibition (GI) (Enterococcus faecalis [1]) | growth inhibition (GI) (Streptococcus mitis [2]) | growth inhibition (GI) (Enterococcus faecalis [3]) | growth inhibition (GI) (Streptococcus pneumoniae [4]) | growth inhibition (GI) (Streptococcus pneumoniae [5]) | growth inhibition (GI) (Streptococcus mitis [6]) | growth inhibition (GI) (Staphylococcus aureus [7]) | MIC (Micrococcus flavus [8]) [µM] | MIC (Micrococcus flavus [9]) [µM] | MIC (Micrococcus flavus [10]) [µM] | growth inhibition (GI) (Staphylococcus aureus [11])
CC[C@H](C)[C@H](NC(=O)[C@H](Cc1ccccc1)NC(=O)[C@H](CO)NC(=O)[C@H](CC(C)C)NC(=O)[C@@H](NC(=O)[C@H](C)NC(=O)[C@H](CO)NC(=O)[C@H](CS)NC(=O)[C@@H](NC(=O)[C@@H](NC(=O)[C@@H](NC(=O)[C@@H](N)CO)[C@@H](C)O)[C@@H](C)CC)[C@@H](C)CC)[C@@H](C)O)C(=O)N[C@@H](C)C(=O)N[C@@H](CO)C(=O)N[C@@H](Cc1ccc(O)cc1)C(=O)N[C@@H](CC(C)C)C(=O)NCC(=O)N[C@@H](CO)C(=O)N[C@@H](C)C(=O)N[C@@H](CCC(N)=O)C(=O)N[C@H](C(=O)N[C@@H](CCCNC(=N)N)C(=O)N[C@@H](CS)C(=O)NCC(=O)N[C@@H](CCCCN)C(=O)N[C@@H](CC(=O)O)C(=O)N[C@@H](CC(N)=O)C(=O)N[C@@H](CCCCN)C(=O)N[C@@H](CCCCN)C(=O)N[C@@H](CCCCN)C(=O)O)[C@@H](C)O (H-STIICSATLSFIASYLGSAQTRCGKDNKKK-OH) | inactive | inactive | inactive | inactive | inactive | inactive | inactive | 85 (≈ 271 µg/mL) | 8.5 | 10 | inactive
CC[C@H](C)[C@H](NC(=O)CNC(=O)[C@H](CO)NC(=O)[C@@H](NC(=O)[C@H](C)NC(=O)[C@H](C)NC(=O)[C@H](CO)NC(=O)[C@@H](NC(=O)[C@H](CS)NC(=O)[C@@H](NC(=O)[C@H](CCCCN)NC(=O)[C@H](CO)NC(=O)[C@H](CO)NC(=O)[C@H](C)NC(=O)[C@H](C)NC(=O)[C@H](C)NC(=O)[C@H](CO)NC(=O)[C@H](CCCCN)NC(=O)[C@H](CC(C)C)NC(=O)[C@@H](NC(=O)[C@@H](NC(=O)[C@@H]1CCCN1C(=O)[C@@H](NC(=O)[C@@H]1CCCN1C(=O)[C@@H](NC(=O)[C@@H](N)Cc1c[nH]c2ccccc12)[C@@H](C)O)[C@@H](C)O)[C@@H](C)CC)[C@@H](C)CC)C(C)C)[C@@H](C)CC)C(C)C)C(=O)NCC(=O)NCC(=O)N[C@@H](CC(C)C)C(=O)N[C@H](C(=O)N[C@@H](CO)C(=O)N[C@@H](Cc1ccc(O)cc1)C(=O)N[C@@H](CC(N)=O)C(=O)N[C@@H](CC(N)=O)C(=O)N[C@@H](CC(=O)O)C(=O)N[C@@H](CS)C(=O)N[C@@H](CC(C)C)C(=O)NCC(=O)O)C(C)C (H-WTPTPIILKSAAASSKVCISAAVSGIGGLVSYNNDCLG-OH) | inactive | inactive | inactive | inactive | inactive | inactive | inactive | 80 (≈ 301 µg/mL) |  | 0.6 | inactive
C=C(NC(=O)[C@H](NC(=O)[C@@H](Cc1cnc[nH]1)NC(=O)[C@H](NC(=O)[C@@H](CO)NC(=O)[C@H]1CS[C@H](C)[C@@H]2NC(=O)[C@@H](C)NC(=O)[C@@H](NC(=O)[C@@H](CCCCN)NC(=O)[C@@H](CCSC)NC(=O)[C@@H](CC(N)=O)[C@H]3CS[C@H](C)[C@H](NC(=O)[C@@H](CCCCN)NC(=O)[C@H]4CS[C@H](C)[C@H](NC(=O)[C@H]5CSC[C@H](NC(=O)/C(=C/C)NC(=O)[C@H](N)[C@H](C)CC)C(=O)N[C@H]([C@H](C)CC)C(=O)NC(=C)C(=O)N[C@H](CC(C)C)C(=O)N5)C(=O)N5CCC[C@@H]5C(=O)NCC(=O)N4)C(=O)NCC(=O)N[C@H](C)C(=O)N[C@H](CC(C)C)C(=O)N[C@H](CCSC)C(=O)NCC(=O)N3)[C@@H](C)SC[C@@H](NC2=O)C(=O)N[C@H](Cc2cnc[nH]2)C(=O)N1)[C@H](C)CC)C(C)C)C(=O)N[C@H](CCCCN)C(=O)O [PRENISIN] |  |  |  |  |  |  |  | 20 (≈ 66.2 µg/mL) |  | 0.004 | 
